Reference: ChEMBL document CHEMBL3272122, “4-(6-Methoxy-2-naphthyl)butan-2-one and related analogues, a novel structural class of antiinflammatory compounds” (1978)
Calls of active or inactive are those of the source. No cut-off for these calls is given here.

What was measured:
Rattus norvegicus [1] = experiment: Antiinflammatory activity in Wistar rat assessed as inhibition of cotton pellet-induced granuloma formation at 50 mg/kg, po after 5 days relative to control; assay type: functional; settings: for inhibition in vivo at 50 mg/kg: 120 h
Outline: (§1)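 Preweighed sterile cotton wool pellets were implanted subcutaneously in rats, one on each side of a ventral midline incision. Compounds were suspended in 0.7% methylcellulose and given orally once daily on days 0–5, starting 2–3 h before implantation; controls received vehicle (10 mL/kg). On day 6 the pellets were removed and dried at 80 °C to constant weight. Mean granuloma per rat was compared with controls by Student's t test.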

Rattus norvegicus [2] = experiment: Antiinflammatory activity in Wistar rat assessed as inhibition of cotton pellet-induced granuloma formation at 3 mg/kg, po after 5 days relative to control; assay type: functional, organism-based; parameters: dose 3 mg/kg; outline: as §1
Rattus norvegicus [3] = experiment: Antiinflammatory activity in Wistar rat assessed as inhibition of cotton pellet-induced granuloma formation at 10 mg/kg, po after 5 days relative to control; assay type: functional; settings: 120 h; outline: as §1
Rattus norvegicus [4] = experiment: Antiinflammatory activity in rat assessed as inhibition of carrageenan-induced paw edema at 15 mg/kg, po relative to control; assay type: functional
Outline: (§2)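 Carrageenan paw edema in rats, compounds given orally. Edema is expressed as percent inhibition.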

Rattus norvegicus [5] = experiment: Antiinflammatory activity in rat assessed as inhibition of carrageenan-induced paw edema at 100 mg/kg, po relative to control; assay type: functional; outline: as §2
Rattus norvegicus [6] = organism: Rattus norvegicus; experiment: animal or person; settings: Wistar, po, 120 h, read-out: INH
Rattus norvegicus [7] = organism: Rattus norvegicus; experiment: animal or person; settings: po, read-out: INH
Rattus norvegicus [8] = experiment: Antiinflammatory activity in Wistar rat assessed as inhibition of cotton pellet-induced granuloma formation at 100 mg/kg, po after 5 days relative to control; assay type: functional; settings: 120 h; outline: as §1
Rattus norvegicus [9] = experiment: Antiinflammatory activity in rat assessed as inhibition of carrageenan-induced paw edema at 300 mg/kg, po relative to control; assay type: functional; outline: as §2

| Structure (SMILES) | inhibition in vivo at 50 mg/kg (Rattus norvegicus [1]) [%] | further results |
| --- | --- | --- |
| COc1ccc2cc(CCC(C)OC(=O)c3cc(OC)c(OC)c(OC)c3)ccc2c1 (stereo not drawn) | 41 | – |
| C[C@]12CCC(=O)C=C1CC[C@@H]1[C@@H]2[C@@H](O)C[C@@]2(C)[C@H]1CC[C@]2(O)C(=O)CO [HYDROCORTISONE] | – | inhibition (Rattus norvegicus [2]): inactive; inhibition in vivo at 10 mg/kg (Rattus norvegicus [3]): 30% |
| COc1ccc2cc(CCC(C)(C)O)ccc2c1 | 3 | – |
| COc1ccc2cc(CC(C)C(C)=O)ccc2c1 (stereo not drawn) | 7 | – |
| CNC(=O)Oc1ccc2cc(CCC(C)=O)ccc2c1 | 21 | inhibition (Rattus norvegicus [2]): inactive |
| CC(=O)CCc1ccc2cc(O)ccc2c1 | 5 | – |
| CC(=O)CC(C)c1ccc2cc(C)ccc2c1 (stereo not drawn) | 11 | – |
| CC(=O)CCc1ccc2cc(OC(C)=O)ccc2c1 | 2 | – |
| COc1ccc2cc(CCC(C)=O)ccc2c1 [NABUMETONE] | 39 | inhibition in vivo at 15 mg/kg (Rattus norvegicus [4]): 37% |
| COc1ccc2cc(CCC3(C)OCCO3)ccc2c1 | 22 | – |
| COc1ccc2cc(C(C)CC(C)=O)ccc2c1 (stereo not drawn) | 24 | inhibition in vivo at 100 mg/kg (Rattus norvegicus [5]): 36% |
| CC(=O)CCc1ccc2cc(C)ccc2c1 | 34 | – |
| COc1ccc2cc([C@H](C)C(=O)O)ccc2c1 [NAPROXEN] | – | inhibition in vivo at 30 mg/kg (Rattus norvegicus [6]): 46%; inhibition in vivo at 6 mg/kg (Rattus norvegicus [7]): 30%; inhibition (Rattus norvegicus [2]): inactive |
| CCOc1ccc2cc(CCC(C)=O)ccc2c1 | 12 | – |
| COc1ccc2cc(CCC(C)OC(=O)CC(C)(C)CC(=O)O)ccc2c1 (stereo not drawn) | 26 | – |
| COc1ccc2cc(CCC(C)OC(C)=O)ccc2c1 (stereo not drawn) | 38 | – |
| COc1ccc2ccccc2c1CCC(C)=O | 10 | – |
| CC(=O)CCc1ccc2cc(Cl)ccc2c1 | 53 | – |
| COc1ccc2cc(CCC(C)O)ccc2c1 (stereo not drawn) | 32 | – |
| COc1ccc2cc(CC(=O)O)ccc2c1 | – | inhibition (Rattus norvegicus [1]): Active |
| CC(=O)CCc1ccc2ccccc2c1 | 20 | – |
| COc1ccc2cc(CC/C(C)=N\O)ccc2c1 | 15 | – |
| COc1ccc2cc(/C=C/C(C)=O)ccc2c1 | 18 | inhibition in vivo at 100 mg/kg (Rattus norvegicus [5]): 50% |
| Cc1ccc2cc(CCC(C)O)ccc2c1 (stereo not drawn) | 35 | – |
| CCC(=O)CCc1ccc2cc(OC)ccc2c1 | 7 | – |
| COc1ccc(CCC(C)=O)c2ccccc12 | 0 | – |
| CC(=O)/C=C/c1ccc2cc(C)ccc2c1 | 29 | – |
| CCC(CC(C)=O)c1ccc2cc(OC)ccc2c1 (stereo not drawn) | 20 | – |
| CC(=O)Oc1ccccc1C(=O)O [ASPIRIN] | – | inhibition in vivo at 100 mg/kg (Rattus norvegicus [8]): 5%; inhibition (Rattus norvegicus [2]): inactive; inhibition in vivo at 300 mg/kg (Rattus norvegicus [9]): 31% |
